Experimental data as given in ChEMBL document CHEMBL3994666 (ACS Med Chem Lett, 2017).
Values after ≈ are worked out from the molar mass of the structure shown. Active and inactive are the calls of the source. No cut-off for these calls is given here.

Assays:
[1] = test system: PBMC; experiment: Anti-inflammatory activity in human PBMC assessed as inhibition of LPS-induced IL-12/23 p40 production pretreated for 1 hr followed by LPS stimulation measured after 20 hrs; type: functional, cell-based
[2] = Stability in Sprague-Dawley rat liver S9 fraction assessed as compound remaining at 1 uM incubated for 90 mins in absence of NADPH by LC-MS/MS analysis; type: ADME, tissue-based; conditions: read-out: Stability
Procedure, shortened: (§1)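 Compound incubated with liver S9 fraction for 90 min without NADPH. Values are mean ± SD, n ≥ 3.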

[3] = test system: PBMC; experiment: Anti-inflammatory activity in human PBMC assessed as inhibition of LPS-induced GMCSF production pretreated for 1 hr followed by LPS stimulation measured after 20 hrs; type: functional, cell-based
[4] = test system: Mus musculus; experiment: In vivo inhibition of LMP7 in Balb/c mouse assessed as residual activity in blood at 1 mg/kg, iv administered as single bolus dose using PEG300/WFI formulation after 1 hr by ELISA relative to control; type: functional
Procedure, shortened: (§2)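 Mice dosed intravenously at nominal doses. Blood collected 1 h later and proteasome active-site activity (LMP2, LMP7, β5) measured by ProCISE subunit-specific ELISA. Expressed as % activity remaining relative to control.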

[5] = test system: PBMC; experiment: Anti-inflammatory activity in human PBMC assessed as inhibition of LPS-induced IL-6 production pretreated for 1 hr followed by LPS stimulation measured after 20 hrs; type: functional, cell-based
[6] = Stability in Balb/c mouse liver S9 fraction assessed as compound remaining at 1 uM incubated for 90 mins in absence of NADPH by LC-MS/MS analysis; type: ADME, tissue-based; conditions: read-out: Stability; procedure, shortened: as §1
[7] = Solubility of the compound in phosphate buffer at pH 7.2 at 10 mg/ml after 24 hrs by UV-HPLC method; type: physicochemical
Procedure, shortened: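 Solubility measured at pH 7.2. Values are mean ± SD, n = 2.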

[8] = test system: Mus musculus; experiment: In vivo inhibition of LMP2 in Balb/c mouse assessed as residual activity in blood at 1 mg/kg, iv administered as single bolus dose using PEG300/WFI formulation after 1 hr by ELISA relative to control; type: functional; procedure, shortened: as §2
[9] = test system: PBMC; experiment: Anti-inflammatory activity in human PBMC assessed as inhibition of LPS-induced Il-1b production pretreated for 1 hr followed by LPS stimulation measured after 20 hrs; type: functional, cell-based
[10] = Stability in human liver S9 fraction assessed as compound remaining at 1 uM incubated for 90 mins in absence of NADPH by LC-MS/MS analysis; type: ADME, tissue-based; conditions: read-out: Stability; procedure, shortened: as §1
[11] = test system: Mus musculus; experiment: In vivo inhibition of proteasome beta5 in Balb/c mouse assessed as residual activity in blood at 1 mg/kg, iv administered as single bolus dose using PEG300/WFI formulation after 1 hr by ELISA relative to control; type: functional; procedure, shortened: as §2
[12] = test system: PBMC; experiment: Anti-inflammatory activity in human PBMC assessed as inhibition of LPS-induced IL-8 production pretreated for 1 hr followed by LPS stimulation measured after 20 hrs; type: functional, cell-based
[13] = test system: PBMC; experiment: Cytotoxicity against human PBMC assessed as decrease in cell viability by CellTiter-Glo assay; type: cell-based
Procedure, shortened: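 PBMC viability read out with CellTiter-Glo. IC50 derived from the viability signal.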

[14] = test system: PBMC; experiment: Anti-inflammatory activity in human PBMC assessed as inhibition of LPS-induced TNF-alpha production pretreated for 1 hr followed by LPS stimulation measured after 20 hrs; type: functional, cell-based
[15] = biological target: T1, Proteasome subunit beta type-8 (Homo sapiens, UniProt P28062); experiment: Inhibition of LMP7 in human MOLT4 cell lysate after 1 hr by ELISA
T1 sequence (P28062 whole entry): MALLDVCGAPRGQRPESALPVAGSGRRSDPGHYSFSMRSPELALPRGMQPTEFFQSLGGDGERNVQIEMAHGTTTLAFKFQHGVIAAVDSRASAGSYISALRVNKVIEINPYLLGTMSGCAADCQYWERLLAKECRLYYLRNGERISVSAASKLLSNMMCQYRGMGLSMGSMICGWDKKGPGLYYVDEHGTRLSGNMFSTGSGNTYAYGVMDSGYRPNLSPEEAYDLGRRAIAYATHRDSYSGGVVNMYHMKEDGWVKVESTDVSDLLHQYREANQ
Procedure, shortened: (§3)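 ProCISE subunit-specific ELISA of proteasome catalytic active sites in cell lysate. Values are mean ± SD, n ≥ 2.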

[16] = biological target: T2, Proteasome Macropain subunit MB1 (Homo sapiens, UniProt P28074); experiment: Inhibition of proteasome beta5 in human MOLT4 cell lysate after 1 hr by ELISA; procedure, shortened: as §3
T2 sequence (P28074 whole entry): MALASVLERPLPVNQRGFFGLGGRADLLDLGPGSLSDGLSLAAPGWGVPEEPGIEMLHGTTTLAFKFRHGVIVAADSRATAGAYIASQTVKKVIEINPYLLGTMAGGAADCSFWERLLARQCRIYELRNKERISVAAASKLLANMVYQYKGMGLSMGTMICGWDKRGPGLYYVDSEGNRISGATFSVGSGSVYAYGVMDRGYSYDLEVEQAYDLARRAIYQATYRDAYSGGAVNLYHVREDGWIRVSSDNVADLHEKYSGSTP

[17] = biological target: T3, Proteasome subunit beta type-10 (Homo sapiens, UniProt P40306); experiment: Inhibition of MECL1 in human MOLT4 cell lysate after 1 hr by ELISA
T3 sequence (P40306 whole entry): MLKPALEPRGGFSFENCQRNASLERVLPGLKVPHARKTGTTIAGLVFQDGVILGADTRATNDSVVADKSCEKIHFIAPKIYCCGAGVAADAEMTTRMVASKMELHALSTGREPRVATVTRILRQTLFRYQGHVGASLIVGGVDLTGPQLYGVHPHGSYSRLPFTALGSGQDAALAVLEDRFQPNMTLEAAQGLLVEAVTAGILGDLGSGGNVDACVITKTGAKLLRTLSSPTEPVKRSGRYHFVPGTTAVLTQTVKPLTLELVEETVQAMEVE

[18] = test system: Mus musculus; experiment: In vivo inhibition of proteasome beta5 in Balb/c mouse assessed as residual activity in blood at 2 mg/kg, iv administered as single bolus dose using 10% EtOH/25% PEG300 formulation after 1 hr by ELISA relative to control; type: functional; procedure, shortened: as §2
[19] = test system: Mus musculus; experiment: In vivo inhibition of LMP2 in Balb/c mouse assessed as residual activity in blood at 2 mg/kg, iv administered as single bolus dose using 10% EtOH/25% PEG300 formulation after 1 hr by ELISA relative to control; type: functional; procedure, shortened: as §2
[20] = test system: Mus musculus; experiment: In vivo inhibition of LMP7 in Balb/c mouse assessed as residual activity in blood at 2 mg/kg, iv administered as single bolus dose using 10% EtOH/25% PEG300 formulation after 1 hr by ELISA relative to control; type: functional; procedure, shortened: as §2
[21] = biological target: T4, Proteasome subunit beta type-9 (Homo sapiens, UniProt P28065); experiment: Inhibition of LMP2 in human MOLT4 cell lysate after 1 hr by ELISA; procedure, shortened: as §3
T4 sequence (P28065 whole entry): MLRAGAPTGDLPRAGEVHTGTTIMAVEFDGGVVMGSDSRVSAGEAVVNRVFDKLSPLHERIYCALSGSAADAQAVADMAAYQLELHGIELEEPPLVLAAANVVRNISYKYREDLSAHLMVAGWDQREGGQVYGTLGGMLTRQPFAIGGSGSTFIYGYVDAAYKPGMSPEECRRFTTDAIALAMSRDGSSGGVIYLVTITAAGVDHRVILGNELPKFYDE

[22] = test system: Mus musculus; experiment: In vivo inhibition of proteasome beta5 in Balb/c mouse assessed as residual activity in blood at 1 mg/kg, iv administered as single bolus dose using 10% EtOH/25% PEG300 formulation after 1 hr by ELISA relative to control; type: functional; procedure, shortened: as §2
[23] = test system: Mus musculus; experiment: In vivo inhibition of LMP2 in Balb/c mouse heart at >1 mg/kg, iv administered as single bolus dose using 10% EtOH/25% PEG300 formulation after 1 hr by ELISA relative to control; type: functional
[24] = test system: Mus musculus; experiment: In vivo inhibition of LMP2 in Balb/c mouse brain at >1 mg/kg, iv administered as single bolus dose using 10% EtOH/25% PEG300 formulation after 1 hr by ELISA; type: functional, organism-based
[25] = test system: Mus musculus; experiment: In vivo inhibition of LMP2 in Balb/c mouse liver at >1 mg/kg, iv administered as single bolus dose using 10% EtOH/25% PEG300 formulation after 1 hr by ELISA relative to control; type: functional
[26] = test system: Mus musculus; experiment: In vivo inhibition of LMP2 in Balb/c mouse assessed as residual activity in blood at 1 mg/kg, iv administered as single bolus dose using 10% EtOH/25% PEG300 formulation after 1 hr by ELISA relative to control; type: functional; procedure, shortened: as §2
[27] = test system: Mus musculus; experiment: In vivo inhibition of LMP7 in Balb/c mouse assessed as residual activity in blood at 1 mg/kg, iv administered as single bolus dose using 10% EtOH/25% PEG300 formulation after 1 hr by ELISA relative to control; type: functional; procedure, shortened: as §2
[28] = test system: Mus musculus; experiment: In vivo inhibition of LMP2 in Balb/c mouse kidney at >1 mg/kg, iv administered as single bolus dose using 10% EtOH/25% PEG300 formulation after 1 hr by ELISA relative to control; type: functional

SMILES	IC50 [1]	remaining at 1.5 h, 1 µM [2]	IC50 [3]	IC50 [5]	remaining at 1.5 h, 1 µM [6]	solubility at 24 h [7]	IC50 [9]	remaining at 1.5 h, 1 µM [10]	IC50 [12]	IC50 [13]	IC50 [14]	IC50 [15]	IC50 [16]	IC50 [17]	IC50 [21]	also measured
COc1ccc(C[C@H](NC(=O)[C@H](C)NC(=O)CN2CCOCC2)C(=O)N[C@@H](Cc2ccccc2)C(=O)[C@@]2(C)CO2)cc1	0.12 µM	23.3%	0.22 µM	0.24 µM	106%	461 µg/mL (≈ 0.794 mM)	1.47 µM	8.6%	1.11 µM	3.4 µM	0.56 µM	–	–	–	–	Activity [4]: 65.3%; Activity [8]: 95%; Activity [11]: 99.8%
COc1ccc(C[C@H](NC(=O)c2cccc(=O)[nH]2)C(=O)N[C@@H](Cc2ccccc2)C(=O)[C@@]2(C)CO2)cc1	> 5.6 µM	8%	> 25 µM	> 15.8 µM	0.4%	166 µg/mL (≈ 0.33 mM)	> 25 µM	1.1%	> 25 µM	> 25 µM	> 25 µM	4.81 µM	18.2 µM	> 250 µM	0.14 µM	Activity [18]: 90.7%; Activity [19]: 83%; Activity [20]: 98.3%
C[C@H](NC(=O)c1cccc(=O)[nH]1)C(=O)N[C@@H](Cc1ccccc1)C(=O)[C@@]1(C)CO1	–	58.8%	–	–	85.1%	7520 µg/mL (≈ 18.9 mM)	–	25.3%	–	–	–	44.6 µM	42.5 µM	> 250 µM	0.112 µM	–
C[C@]1(C(=O)[C@H](Cc2ccccc2)NC(=O)[C@H](CO)NC(=O)c2cccc(=O)[nH]2)CO1	> 9.7 µM	92.3%	> 25 µM	> 19.2 µM	90.9%	6640 µg/mL (≈ 16.1 mM)	> 25 µM	81.5%	> 25 µM	> 25 µM	> 25 µM	4.27 µM	6.89 µM	> 250 µM	0.051 µM	Activity [22]: 101.7%; inhibition (INH) [23]: >50%; inhibition [24]: inactive; inhibition (INH) [25]: >50%; Activity [26]: 31.1%; Activity [27]: 102.5%; inhibition (INH) [28]: >50%
